Data from ChEMBL document CHEMBL1141480 (Bioorg Med Chem Lett, 2008).
Converted amounts (≈) assume the structure as drawn. Blank lines part the entries; values can stand above or below the compound they belong to.

What was measured:
Cathepsin K [1] = biological target: Cathepsin K (Homo sapiens, UniProt P43235); assay: Inhibition of humanized rabbit cathepsin K
Cathepsin B [2] = biological target: T1, Cathepsin B (Homo sapiens, UniProt P07858); assay: Inhibition of cathepsin B
How it was run: (§1)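 Purified human cathepsin enzymes, with assay conditions per an earlier report. Read-out is IC50; standard deviations were typically within 35% of the IC50.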

Procathepsin L [3] = biological target: T2, Procathepsin L (Homo sapiens, UniProt P07711); assay: Inhibition of cathepsin L; how it was run: as §1
Cathepsin S [4] = biological target: T3, Cathepsin S (Homo sapiens, UniProt P25774); assay: Inhibition of cathepsin S; how it was run: as §1
[5] = Half life in monkey; type: ADME, organism-based, Macaca mulatta; details: rhesus monkey, in vivo
[6] = Clearance in monkey; type: ADME, organism-based, Macaca mulatta; details: rhesus monkey, in vivo
Cathepsin K [7] = biological target: T4, Cathepsin K (Oryctolagus cuniculus, UniProt P43236); assay: Inhibition of rabbit cathepsin K
T4 sequence (P43236 whole entry): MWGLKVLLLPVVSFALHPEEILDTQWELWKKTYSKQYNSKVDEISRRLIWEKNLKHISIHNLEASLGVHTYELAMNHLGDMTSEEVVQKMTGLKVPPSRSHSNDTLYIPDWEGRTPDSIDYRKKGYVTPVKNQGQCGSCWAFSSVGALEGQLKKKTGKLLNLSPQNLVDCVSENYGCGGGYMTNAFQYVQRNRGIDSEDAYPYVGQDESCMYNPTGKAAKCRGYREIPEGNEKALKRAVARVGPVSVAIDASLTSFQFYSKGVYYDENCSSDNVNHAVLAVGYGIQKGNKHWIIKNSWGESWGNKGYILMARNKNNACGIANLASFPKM

Osteoclast = assay: Inhibition of bone resorption in rabbit osteoclast; details: Oryctolagus cuniculus
Fibroblast = assay: Accumulation of intracellular type I collagen in human dermal fibroblast upto 10 uM; type: functional
How it was run: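 Primary human dermal fibroblasts were grown in 3-D collagen gel, with inhibitors present for the final 3 days at concentrations up to 10 µM. Cells were freed from the gel with collagenase, fixed and permeabilized. Intracellular type I collagen was stained with an anti-type I collagen mAb plus a FITC-labelled secondary antibody and quantified by flow cytometry.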

Cathepsin F = biological target: T5, Cathepsin F (Homo sapiens, UniProt Q9UBX1); assay: Inhibition of cathepsin F; how it was run: as §1
T5 sequence (Q9UBX1 whole entry): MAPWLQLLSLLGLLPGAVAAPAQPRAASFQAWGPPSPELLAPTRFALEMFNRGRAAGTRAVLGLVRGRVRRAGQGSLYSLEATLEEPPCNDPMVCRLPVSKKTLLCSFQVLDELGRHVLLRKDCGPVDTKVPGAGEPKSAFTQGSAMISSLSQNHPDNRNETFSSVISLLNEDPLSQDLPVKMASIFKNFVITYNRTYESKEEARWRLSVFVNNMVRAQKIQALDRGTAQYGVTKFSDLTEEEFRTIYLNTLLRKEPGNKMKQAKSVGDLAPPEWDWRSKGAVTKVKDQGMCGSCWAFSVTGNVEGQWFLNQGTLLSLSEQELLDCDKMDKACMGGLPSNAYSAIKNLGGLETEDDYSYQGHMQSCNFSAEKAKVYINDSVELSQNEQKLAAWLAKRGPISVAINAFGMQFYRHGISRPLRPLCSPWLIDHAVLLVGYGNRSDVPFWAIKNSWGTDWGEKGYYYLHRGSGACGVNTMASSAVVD

Cathepsin L2 = biological target: T6, Cathepsin L2 (Homo sapiens, UniProt O60911); assay: Inhibition of cathepsin V; how it was run: as §1
T6 sequence (O60911 whole entry): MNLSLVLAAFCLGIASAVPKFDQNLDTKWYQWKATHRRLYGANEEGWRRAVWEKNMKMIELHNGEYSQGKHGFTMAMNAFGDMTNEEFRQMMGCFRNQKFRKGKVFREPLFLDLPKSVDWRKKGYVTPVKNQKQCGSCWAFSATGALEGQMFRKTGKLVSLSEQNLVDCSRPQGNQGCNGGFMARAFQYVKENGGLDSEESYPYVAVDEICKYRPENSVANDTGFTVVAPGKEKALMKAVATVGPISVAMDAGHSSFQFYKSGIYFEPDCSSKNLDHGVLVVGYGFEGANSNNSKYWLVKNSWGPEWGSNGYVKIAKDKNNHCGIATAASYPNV

Dipeptidyl peptidase 1 = Dipeptidyl peptidase 1 (Homo sapiens, UniProt P53634); assay: Inhibition of cathepsin C; how it was run: as §1
Pro-cathepsin H = biological target: T7, Pro-cathepsin H (Homo sapiens, UniProt P09668); assay: Inhibition of cathepsin H; how it was run: as §1
T7 sequence (P09668 whole entry): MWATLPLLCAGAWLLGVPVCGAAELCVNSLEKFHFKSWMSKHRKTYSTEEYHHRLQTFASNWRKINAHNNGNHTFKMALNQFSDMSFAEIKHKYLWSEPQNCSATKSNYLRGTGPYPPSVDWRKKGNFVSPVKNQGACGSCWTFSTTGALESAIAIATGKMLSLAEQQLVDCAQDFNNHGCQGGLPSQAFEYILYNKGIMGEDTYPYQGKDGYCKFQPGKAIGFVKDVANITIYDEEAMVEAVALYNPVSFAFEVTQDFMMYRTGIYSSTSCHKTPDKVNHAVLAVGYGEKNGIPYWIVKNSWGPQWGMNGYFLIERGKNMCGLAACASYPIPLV

Cathepsin Z = Cathepsin Z (Homo sapiens, UniProt Q9UBR2); assay: Inhibition of cathepsin Z
Cathepsin K [8] = biological target: T8, Cathepsin K (Homo sapiens, UniProt P43235); assay: Inhibition of human cathepsin K
T8 sequence (P43235 whole entry): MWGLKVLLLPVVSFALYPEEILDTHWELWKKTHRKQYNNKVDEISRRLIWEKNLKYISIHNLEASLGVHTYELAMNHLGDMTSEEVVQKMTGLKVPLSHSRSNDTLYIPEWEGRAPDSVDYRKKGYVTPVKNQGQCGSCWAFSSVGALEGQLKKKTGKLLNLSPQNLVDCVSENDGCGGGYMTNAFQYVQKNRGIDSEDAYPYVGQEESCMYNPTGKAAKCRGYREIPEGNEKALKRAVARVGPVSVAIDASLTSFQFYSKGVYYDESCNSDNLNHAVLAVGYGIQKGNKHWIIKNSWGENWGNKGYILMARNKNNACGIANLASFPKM

Cathepsin B [9] = biological target: T1, Cathepsin B; assay: Inhibition of cathepsin B in human HepG2 cells; type: cell-based
How it was run: (§2)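 Whole-cell enzyme occupancy assays run as previously described: human HepG2 cells for cathepsin B and L, and Ramos cells for cathepsin S. Read-out is IC50.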

Procathepsin L [10] = biological target: T2, Procathepsin L; assay: Inhibition of cathepsin L in human HepG2 cells; type: cell-based
Cathepsin S [11] = biological target: T3, Cathepsin S; assay: Inhibition of cathepsin S in human ramos cells; type: cell-based; how it was run: as §2
[12] = Metabolic stability in rhesus monkey hepatocyte at 20 uM after 2 hrs assessed as recovery of parent compound; type: ADME, cell-based, Macaca mulatta; details: hepatocytes, read-out: Stability
[13] = Metabolic stability in human hepatocyte at 20 uM after 2 hrs assessed as recovery of parent compound; type: ADME, cell-based; details: hepatocytes, read-out: Stability
[14] = Metabolic stability in dog hepatocyte at 20 uM after 2 hrs assessed as recovery of parent compound; type: ADME, cell-based, Canis lupus familiaris; details: hepatocytes, read-out: Stability
[15] = Oral bioavailability in rat at 10 mg/kg; type: ADME, organism-based; details: in vivo
[16] = Clearance in rat at 10 mg/kg, po; type: ADME, organism-based; design: dose 10 mg/kg, route oral; details: in vivo
[17] = Half life in rat at 10 mg/kg, po; type: ADME, organism-based; design: dose 10 mg/kg, route oral; details: in vivo
Rattus norvegicus = assay: Volume of distribution at steady state in rat at 10 mg/kg, po; type: ADME, organism-based; design: dose 10 mg/kg, route oral; details: in vivo
[18] = Oral bioavailability in dog at 5 mg/kg; type: ADME, organism-based, Canis lupus familiaris; details: in vivo
[19] = Clearance in dog at 5 mg/kg, po; type: ADME, organism-based, Canis lupus familiaris; design: dose 5 mg/kg, route oral; details: in vivo
[20] = Half life in dog at 5 mg/kg, po; type: ADME, organism-based, Canis lupus familiaris; design: dose 5 mg/kg, route oral; details: in vivo
Canis familiaris = assay: Volume of distribution at steady state in dog at 5 mg/kg, po; type: ADME, organism-based, Canis lupus familiaris; design: dose 5 mg/kg, route oral; details: in vivo
[21] = Oral bioavailability in rhesus monkey at 5 mg/kg; type: ADME, organism-based, Macaca mulatta; details: in vivo
[22] = Clearance in rhesus monkey at 5 mg/kg, po; type: ADME, organism-based, Macaca mulatta; design: dose 5 mg/kg, route oral; details: in vivo
[23] = Half life in rhesus monkey at 5 mg/kg, po; type: ADME, organism-based, Macaca mulatta; design: dose 5 mg/kg, route oral; details: in vivo
Rhesus monkey = assay: Volume of distribution at steady state in rhesus monkey at 5 mg/kg, po; type: ADME, organism-based, Macaca mulatta; design: dose 5 mg/kg, route oral; details: in vivo
[24] = Inhibition of antigen presenting mouse B cells; type: functional, cell-based
Splenocyte = assay: Inhibition of MHC 2 invariant chain iip10 in mouse splenocytes; type: functional, cell-based

T3 sequence (P25774 whole entry): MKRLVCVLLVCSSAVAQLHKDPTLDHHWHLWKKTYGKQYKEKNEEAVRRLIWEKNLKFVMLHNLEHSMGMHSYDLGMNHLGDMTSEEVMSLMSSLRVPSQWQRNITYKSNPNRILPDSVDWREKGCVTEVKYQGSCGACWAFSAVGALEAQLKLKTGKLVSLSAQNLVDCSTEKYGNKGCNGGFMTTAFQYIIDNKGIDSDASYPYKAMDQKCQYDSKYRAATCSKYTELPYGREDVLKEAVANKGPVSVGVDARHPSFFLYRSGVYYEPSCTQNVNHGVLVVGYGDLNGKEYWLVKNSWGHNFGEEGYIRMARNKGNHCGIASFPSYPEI
T2 sequence (P07711 whole entry): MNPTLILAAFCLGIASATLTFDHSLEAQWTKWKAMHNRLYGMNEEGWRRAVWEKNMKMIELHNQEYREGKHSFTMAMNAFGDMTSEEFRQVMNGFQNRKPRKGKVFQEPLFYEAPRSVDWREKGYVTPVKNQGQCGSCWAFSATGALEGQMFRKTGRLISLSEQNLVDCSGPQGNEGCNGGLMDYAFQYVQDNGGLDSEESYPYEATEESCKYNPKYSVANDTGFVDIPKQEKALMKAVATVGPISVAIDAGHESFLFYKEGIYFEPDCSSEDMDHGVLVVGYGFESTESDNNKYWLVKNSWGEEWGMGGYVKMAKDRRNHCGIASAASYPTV
Chain of Dipeptidyl peptidase 1 (P53634 25-134 limits assumed): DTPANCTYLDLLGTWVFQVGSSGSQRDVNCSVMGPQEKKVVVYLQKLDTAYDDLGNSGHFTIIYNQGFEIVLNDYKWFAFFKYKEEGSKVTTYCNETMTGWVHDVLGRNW
Chain of Dipeptidyl peptidase 1 (P53634 231-394 limits assumed): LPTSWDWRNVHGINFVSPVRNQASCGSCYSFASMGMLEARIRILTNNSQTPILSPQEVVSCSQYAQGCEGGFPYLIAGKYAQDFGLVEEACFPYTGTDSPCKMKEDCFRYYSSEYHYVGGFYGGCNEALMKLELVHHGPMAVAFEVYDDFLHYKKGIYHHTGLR
Chain of Dipeptidyl peptidase 1 (P53634 395-463 limits assumed): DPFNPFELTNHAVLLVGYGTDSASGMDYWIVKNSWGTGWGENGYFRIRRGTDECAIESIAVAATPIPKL
Chain of Cathepsin Z (Q9UBR2 whole entry): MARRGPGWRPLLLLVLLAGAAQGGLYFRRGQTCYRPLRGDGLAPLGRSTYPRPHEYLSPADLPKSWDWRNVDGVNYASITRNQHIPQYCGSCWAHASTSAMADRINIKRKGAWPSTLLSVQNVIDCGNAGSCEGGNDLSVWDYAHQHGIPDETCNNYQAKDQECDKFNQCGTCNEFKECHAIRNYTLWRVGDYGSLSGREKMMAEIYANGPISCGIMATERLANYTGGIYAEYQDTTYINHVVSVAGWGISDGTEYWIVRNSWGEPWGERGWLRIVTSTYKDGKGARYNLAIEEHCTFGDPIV

- IC50 (Cathepsin K [1]): 0.0012 µM
- IC50 (Cathepsin B [2]): > 10 µM
- IC50 (Procathepsin L [3]): 3.39 µM
- IC50 (Cathepsin S [4]): 2.24 µM
SMILES: CC(C)C[C@H](N[C@@H](c1ccc(-c2ccc(S(C)(=O)=O)cc2)cc1)C(F)(F)F)C(=O)N[C@@H](C)C#N

- IC50 (Cathepsin K [1]): 0.0051 µM
- IC50 (Cathepsin B [2]): > 10 µM
- IC50 (Procathepsin L [3]): 2.94 µM
- IC50 (Cathepsin S [4]): 2.83 µM
SMILES: CC(C)C[C@H](N[C@@H](c1ccc(-c2ccc(S(C)(=O)=O)cc2)cc1)C(F)(F)F)C(=O)N[C@@H](C#N)Cc1ccccc1

- IC50 (Cathepsin K [1]): 0.0006 µM
- IC50 (Cathepsin B [2]): 0.953 µM
- IC50 (Procathepsin L [3]): 0.067 µM
- IC50 (Cathepsin S [4]): 0.038 µM
SMILES: CC(C)C[C@H](N[C@@H](c1ccc(-c2ccc(S(C)(=O)=O)cc2)cc1)C(F)(F)F)C(=O)N[C@H](C#N)Cc1ccccc1

- IC50 (Cathepsin K [1]): 0.004 µM
- IC50 (Cathepsin B [2]): > 10 µM
- IC50 (Procathepsin L [3]): > 10 µM
- IC50 (Cathepsin S [4]): 2.49 µM
SMILES: CC(C)C[C@H](N[C@@H](c1ccc(-c2ccc(S(C)(=O)=O)cc2)cc1)C(F)(F)F)C(=O)NC(C)(C)C#N

- half-life [5]: 2 h
- clearance [6]: 7.5 mL/min/kg
- IC50 (Cathepsin K [1]): 0.0002 µM
- IC50 (Cathepsin K [7]): 0.0008 µM
- IC50 (Osteoclast): 0.013 µM
SMILES: CC(C)C[C@H](N[C@@H](c1ccc(-c2ccc(S(C)(=O)=O)cc2)cc1)C(F)(F)F)C(=O)NCC#N

- IC50 (Cathepsin K [1]): 0.0006 µM
- IC50 (Cathepsin B [2]): 3.45 µM
- IC50 (Procathepsin L [3]): 0.667 µM
- IC50 (Cathepsin S [4]): 0.217 µM
SMILES: CC(C)C[C@H](N[C@@H](c1ccc(-c2ccc(S(C)(=O)=O)cc2)cc1)C(F)(F)F)C(=O)NC(C#N)c1ccccc1 (mixture of isomers)

SMILES: CCCN1CCN(c2ccc(C(=O)NC3(C(=O)NCC#N)CCCCC3)cc2)CC1 [BALICATIB]
- Activity (Fibroblast): 3

- IC50 (Cathepsin K [1]): 0.0002 µM
- IC50 (Cathepsin B [2]): 1.03 µM
- IC50 (Procathepsin L [3]): 3 µM
- IC50 (Cathepsin S [4]): 0.06 µM
- IC50 (Cathepsin F): 0.795 µM
- IC50 (Cathepsin L2): 0.762 µM
- IC50 (Dipeptidyl peptidase 1): > 10 µM
- IC50 (Pro-cathepsin H): > 10 µM
- IC50 (Cathepsin Z): > 10 µM
- IC50 (Cathepsin K [8]): 0.0002 µM
- IC50 (Cathepsin K [7]): 0.001 µM
- IC50 (Osteoclast): 0.023 µM
- IC50 (Cathepsin B [9]): 1.05 µM
- IC50 (Procathepsin L [10]): 4.84 µM
- IC50 (Cathepsin S [11]): 0.045 µM
- remaining at 2 h, 20 µM [12]: 98%
- remaining at 2 h, 20 µM [13]: > 99%
- remaining at 2 h, 20 µM [14]: > 99%
- bioavailability [15]: 8%
- CL/F [16]: 2 mL/min/kg
- half-life [17]: 6 h
- Vdss (Rattus norvegicus): 1.1 L/kg
- bioavailability [18]: 6%
- CL/F [19]: 0.13 mL/min/kg
- half-life [20]: 57 h
- Vdss (Canis familiaris): 0.6 L/kg
- bioavailability [21]: 7%
- CL/F [22]: 6.1 mL/min/kg
- half-life [23]: 18 h
- Vdss (Rhesus monkey): 1.6 L/kg
- IC50 [24]: 1.5 µM
- MIC (Splenocyte): 1 µM (≈ 0.526 µg/mL)
SMILES: CC(C)(F)C[C@H](N[C@@H](c1ccc(-c2ccc(S(C)(=O)=O)cc2)cc1)C(F)(F)F)C(=O)NC1(C#N)CC1 [ODANACATIB]

- IC50 (Osteoclast): 0.015 µM
- IC50 (Cathepsin B [9]): 0.014 µM
- IC50 (Cathepsin S [11]): 0.008 µM
SMILES: CC(C)C[C@H](NC(=O)c1cc2ccccc2o1)C(=O)N[C@H]1CC[C@@H](C)N(S(=O)(=O)c2ccccn2)CC1=O [RELACATIB]
